Test results published in ChEMBL document CHEMBL1142874, “Design and synthesis of anticonvulsants from a combined phthalimide-GABA-anilide and hydrazone pharmacophore” (Eur J Med Chem, 2007).
Calls of active or inactive are those of the source. No cut-off for these calls is given here.

Legend:
Mus musculus [1] = experiment: Anticonvulsant activity against subcutaneous strychnine-induced seizure in Albino CF1 mouse at 300 mg/kg, ip after 4 hrs; assay type: functional, organism-based; design: dose 300 mg/kg
Outline: (§1)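 Test compounds given i.p. to mice at 0.01 mL/g, at 30, 100 or 300 mg/kg. The seizure challenge followed at 0.5 h and at 4 h after dosing. The value recorded is the lowest dose that protected half or more of the mice. Where no activity was seen, the maximum dose given was 300 mg/kg.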

Mus musculus [2] = experiment: Anticonvulsant activity against intraperitoneal picrotoxin-induced seizure in Albino CF1 mouse at 30 mg/kg, ip after 0.5 hrs; assay type: functional, organism-based; design: dose 30 mg/kg
Outline: (§2)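 Mice received the test compound by intraperitoneal injection at 30, 100 or 300 mg/kg. They were then challenged with intraperitoneal picrotoxin and scored for anticonvulsant protection 0.5 h or 4 h after dosing. The value recorded is the lowest dose that protected half or more of the mice. A dash means no activity up to 300 mg/kg.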

Mus musculus [3] = experiment: Anticonvulsant activity against subcutaneous strychnine-induced seizure in Albino CF1 mouse at 100 mg/kg, ip after 0.5 hrs; assay type: functional, organism-based; design: dose 100 mg/kg; outline: as §1
Mus musculus [4] = experiment: Anticonvulsant activity against intraperitoneal picrotoxin-induced seizure in Albino CF1 mouse at 100 mg/kg, ip after 4 hrs; assay type: functional, organism-based; design: dose 100 mg/kg; outline: as §2
Mus musculus [5] = experiment: Neurotoxicity in Albino CF1 mouse at 300 mg/kg, ip after 4 hrs by Rotarod test; assay type: toxicity, organism-based; design: dose 300 mg/kg, route intraperitoneal; settings: in vivo
Outline: (§3)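 Rotarod test in mice pre-trained to stay on the rod for two consecutive 90 s trials. Compounds given i.p. at 30, 100 or 300 mg/kg, with testing at 0.5 h and 4 h. Deficit was scored as failure to keep balance on the rod for 1 min in each of three trials. The value recorded is the lowest dose affecting half or more of the mice.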

Mus musculus [6] = experiment: Anticonvulsant activity in Albino CF1 mouse upto 300 mg/kg, ip in maximal electroshock seizure test; assay type: functional, organism-based; design: dose 300 mg/kg
Outline: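 Mice dosed i.p. (0.01 mL/g) at 30, 100 and 300 mg/kg. Electroshock challenge run 30 min and 4 h after dosing.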

Mus musculus [7] = experiment: Anticonvulsant activity against subcutaneous pentylenetetrazole-induced seizure in Albino CF1 mouse at 100 mg/kg, ip after 4 hrs; assay type: functional, organism-based; design: dose 100 mg/kg; outline: as §1
Mus musculus [8] = experiment: Neurotoxicity in Albino CF1 mouse at 100 mg/kg, ip after 0.5 hrs by Rotarod test; assay type: toxicity, organism-based; design: dose 100 mg/kg, route intraperitoneal; settings: in vivo; outline: as §3
Mus musculus [9] = experiment: Anticonvulsant activity against subcutaneous pentylenetetrazole-induced seizure in Albino CF1 mouse at 300 mg/kg, ip after 0.5 hrs; assay type: functional, organism-based; design: dose 300 mg/kg; outline: as §1
Mus musculus [10] = experiment: Anticonvulsant activity against subcutaneous pentylenetetrazole-induced seizure in Albino CF1 mouse at 100 mg/kg, ip after 0.5 hrs; assay type: functional, organism-based; design: dose 100 mg/kg; outline: as §1
Mus musculus [11] = experiment: Anticonvulsant activity against subcutaneous pentylenetetrazole-induced seizure in Albino CF1 mouse at 300 mg/kg, ip after 4 hrs; assay type: functional, organism-based; design: dose 300 mg/kg; outline: as §1
Mus musculus [12] = experiment: Anticonvulsant activity against intraperitoneal picrotoxin-induced seizure in Albino CF1 mouse at 100 mg/kg, ip after 0.5 hrs; assay type: functional, organism-based; design: dose 100 mg/kg; outline: as §2
Mus musculus [13] = experiment: Anticonvulsant activity against subcutaneous strychnine-induced seizure in Albino CF1 mouse at 300 mg/kg, ip after 0.5 hrs; assay type: functional, organism-based; design: dose 300 mg/kg; outline: as §1
Mus musculus [14] = experiment: Anticonvulsant activity against intraperitoneal picrotoxin-induced seizure in Albino CF1 mouse at 300 mg/kg, ip after 4 hrs; assay type: functional, organism-based; design: dose 300 mg/kg; outline: as §2
Mus musculus [15] = experiment: Neurotoxicity in Albino CF1 mouse at 30 mg/kg, ip after 0.5 hrs by Rotarod test; assay type: toxicity, organism-based; design: dose 30 mg/kg, route intraperitoneal; settings: in vivo; outline: as §3
Mus musculus [16] = experiment: Anticonvulsant activity against intraperitoneal picrotoxin-induced seizure in Albino CF1 mouse at 300 mg/kg, ip after 0.5 hrs; assay type: functional, organism-based; design: dose 300 mg/kg; outline: as §2

Structure (SMILES) | Activity (Mus musculus [1]) | Activity (Mus musculus [2]) | Activity (Mus musculus [3]) | Activity (Mus musculus [4]) | Activity (Mus musculus [5]) | Activity (Mus musculus [6]) | Activity (Mus musculus [7]) | Activity (Mus musculus [8]) | Activity (Mus musculus [9]) | Activity (Mus musculus [10]) | Activity (Mus musculus [11]) | Activity (Mus musculus [12]) | Activity (Mus musculus [13]) | Activity (Mus musculus [14]) | Activity (Mus musculus [15]) | Activity (Mus musculus [16])
Cc1cccc(C)c1NC(=O)CCCN1C(=O)c2ccccc2C1=O | Active | Active | Active | Active | Active | inactive | Active | Active | inactive |  |  |  |  |  |  | 
Cc1cc(NC(=O)CCCN2C(=O)c3ccccc3C2=O)ccc1Br | inactive |  |  |  | Active | inactive |  | Active |  | Active | inactive | Active | inactive | Active |  | 
O=C(CCCN1C(=O)c2ccccc2C1=O)Nc1ccc(Cl)cc1 | Active |  | Active |  | Active | inactive |  |  | inactive |  | inactive |  |  | inactive | Active | Active
